Reference: ChEMBL document CHEMBL1137097, “Discovery of potent and orally bioavailable N,N'-diarylurea antagonists for the CXCR2 chemokine receptor” (Bioorg Med Chem Lett, 2004)

Assays:
[1] = Plasma clearance in rat; assay type: ADME, organism-based
Outline: (§1)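 Male Sprague–Dawley rats, n=3 per study, in an iv/po crossover design. Dosed in aqueous solution with 1% DMSO and up to 20% hydroxypropyl-beta-cyclodextrin, 4 and 8 µmol/kg for iv and po. Lateral tail vein blood sampling. Plasma drug measured by LC/MS/MS, lower limit of quantification >10ng/mL.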

[2] = molecular target: T1, C-X-C chemokine receptor type 2 (Homo sapiens, UniProt P25025); assay: Concentration required to inhibit [125I]IL-8 binding towards C-X-C chemokine receptor type 2 of human expressed in CHO cells; assay type: cell-based
T1 sequence (P25025 whole entry): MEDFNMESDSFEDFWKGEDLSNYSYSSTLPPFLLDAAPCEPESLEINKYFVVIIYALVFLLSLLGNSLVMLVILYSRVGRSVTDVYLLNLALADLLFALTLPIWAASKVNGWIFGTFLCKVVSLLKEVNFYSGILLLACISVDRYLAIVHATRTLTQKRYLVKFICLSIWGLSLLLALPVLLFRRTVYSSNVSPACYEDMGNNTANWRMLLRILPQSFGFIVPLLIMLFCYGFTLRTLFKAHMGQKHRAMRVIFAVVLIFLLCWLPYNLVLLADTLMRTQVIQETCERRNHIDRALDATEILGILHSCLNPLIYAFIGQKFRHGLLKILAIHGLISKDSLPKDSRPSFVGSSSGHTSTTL
Outline: (§2)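 SPA binding on membranes from CHO cell lines expressing CXCR1 or CXCR2. Competition against radiolabeled human recombinant [125I]-IL-8 at 0.23nM. Values are the mean of three individual experiments.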

[3] = Oral bioavailability in rat; assay type: ADME, organism-based; details: in vivo; outline: as §1
[4] = pKa value was determined; assay type: physicochemical
Outline: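 pKa calculated in silico, not measured experimentally.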

[5] = molecular target: T2, C-X-C chemokine receptor type 1 (Homo sapiens, UniProt P25024); assay: Concentration required to inhibit [125I]-IL-8 binding towards C-X-C chemokine receptor type 1 of human expressed in CHO cells; assay type: cell-based; outline: as §2
T2 sequence (P25024 whole entry): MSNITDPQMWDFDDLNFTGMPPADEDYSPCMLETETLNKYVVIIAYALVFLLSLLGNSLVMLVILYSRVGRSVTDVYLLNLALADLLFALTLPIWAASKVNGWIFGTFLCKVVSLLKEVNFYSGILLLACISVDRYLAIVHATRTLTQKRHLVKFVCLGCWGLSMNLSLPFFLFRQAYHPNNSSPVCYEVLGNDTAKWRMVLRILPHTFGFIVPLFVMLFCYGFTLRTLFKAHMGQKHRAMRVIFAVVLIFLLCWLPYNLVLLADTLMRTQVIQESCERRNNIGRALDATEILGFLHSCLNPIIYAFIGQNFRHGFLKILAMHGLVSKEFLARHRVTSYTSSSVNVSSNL

[6] = In vitro intrinsic clearance of urea in rat liver microsomes in presence of UDPGA; assay type: ADME, Microsome
Outline: (§3)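 Rat or human liver microsomes at 0.5mg microsomal protein/mL, run with or without UDPGA. Final compound 0.5–1 µM. Substrate loss followed by LC/MS/MS over a 30-min incubation. CLint taken from the slope of substrate disappearance versus time.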

[7] = In vitro intrinsic clearance of urea in rat liver microsomes in absence of UDPGA; assay type: ADME, Microsome; outline: as §3
[8] = In vitro intrinsic clearance of urea in human liver microsomes in absence of UDPGA; assay type: ADME, Microsome; outline: as §3
[9] = In vitro intrinsic clearance of urea in human liver microsomes in presence of UDPGA; assay type: ADME, Microsome; outline: as §3

CN(C)S(=O)(=O)c1c(Cl)ccc(NC(=O)Nc2ccccc2Br)c1O
clearance [1]: 23.4 mL/min/kg | IC50 [2]: 12 nM | bioavailability [3]: 100% | pKa [4]: 6.19 | IC50 [5]: 4.32 µM

O=C(Nc1ccc(Cl)cc1O)Nc1ccccc1Br
clearance [1]: 323 mL/min/kg | IC50 [2]: 906 nM | bioavailability [3]: 6.6% | pKa [4]: 8.24

NC(=O)c1c(Cl)ccc(NC(=O)Nc2ccccc2Br)c1O
CL [6]: 5.3 ml min-1 g-1 liver | clearance [1]: 105 mL/min/kg | CL [7]: 1.5 ml min-1 g-1 liver | CL [8]: 0.74 ml min-1 g-1 liver | IC50 [2]: 10 nM | bioavailability [3]: 3.6% | pKa [4]: 7.11 | IC50 [5]: 6.04 µM | CL [9]: 1.5 ml min-1 g-1 liver

O=C(Nc1ccccc1Br)Nc1ccc(Cl)c(Cl)c1O
clearance [1]: 73.6 mL/min/kg | IC50 [2]: 63 nM | bioavailability [3]: 13% | pKa [4]: 7.24 | IC50 [5]: 13.4 µM

NS(=O)(=O)c1c(Cl)ccc(NC(=O)Nc2ccccc2Br)c1O
CL [6]: 5.3 ml min-1 g-1 liver | clearance [1]: 16.1 mL/min/kg | CL [7]: 1.5 ml min-1 g-1 liver | CL [8]: 0.74 ml min-1 g-1 liver | IC50 [2]: 7 nM | bioavailability [3]: 86% | pKa [4]: 6.12 | IC50 [5]: 1.37 µM | CL [9]: 1.5 ml min-1 g-1 liver

Cl.NCc1c(Cl)ccc(NC(=O)Nc2ccccc2Br)c1O
clearance [1]: 104 mL/min/kg | IC50 [2]: 114 nM | bioavailability [3]: 67% | pKa [4]: 6.85 | IC50 [5]: 30 µM
